# ChEMBL document CHEMBL1147441, “A new series of potent oxindole inhibitors of CDK2” (Bioorg Med Chem Lett, 2004)
# What was measured:
# [1] = tested on: MDA-MB-435; experiment: In vitro inhibition of MDA MB 435 (human breast cancer) cell proliferation.; assay type: functional, cell-based
# Outline: (§1)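 MTT-based proliferation assay run on tumour cells. IC50 values were taken from a single experiment.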
# [2] = tested on: SW480; experiment: In vitro inhibition of SW480 (human colon cancer) cell proliferation.; assay type: functional, cell-based; outline: as §1
# [3] = target: Cyclin-dependent kinase 2/cyclin E (Homo sapiens, UniProt P24941); experiment: In vitro inhibition of recombinant Cyclin Dependent Kinase-2/Cyclin E.; assay type: protein-complex assay
Structure (SMILES),IC50 [1] [nM],IC50 [2] [nM],IC50 [3] [nM]
COc1cc[nH]c1/C=C1\C(=O)Nc2ccc(F)c(C#C[C@@H](NS(C)(=O)=O)[C@@H](C)O)c21,2620,1180,45
CN[C@H](C#Cc1c(F)ccc2c1/C(=C/c1[nH]ccc1OC)C(=O)N2)[C@@H](C)O,358,140,7
COc1cc[nH]c1/C=C1\C(=O)Nc2ccc(F)c(C#C[C@@H](N)CO)c21,300,205,5
COc1cc[nH]c1/C=C1\C(=O)Nc2ccc(F)c(I)c21,> 30000,,1000
CCN[C@H](C#Cc1c(F)ccc2c1/C(=C/c1[nH]ccc1OC)C(=O)N2)CO,1160,566,21
CCN[C@H](C#Cc1c(F)ccc2c1/C(=C/c1[nH]ccc1OC)C(=O)N2)[C@@H](C)O,1070,549,18

# More lines, now with the values ahead:
IC50 [1] [nM],IC50 [2] [nM],IC50 [3] [nM],Structure (SMILES)
110,130,21,COc1cc[nH]c1/C=C1\C(=O)Nc2ccc(F)c(C#C[C@@H](C)O)c21
63,44,4,COc1cc[nH]c1/C=C1\C(=O)Nc2ccc(F)c(C#C[C@@H]3C[C@@H](O)CN3)c21
300,80,4,CN[C@@H](C#Cc1c(F)ccc2c1/C(=C/c1[nH]ccc1OC)C(=O)N2)CO
130,110,4,COc1cc[nH]c1/C=C1\C(=O)Nc2ccc(F)c(C#CC(O)CN)c21 (configuration not stated)
110,90,5,COc1cc[nH]c1/C=C1\C(=O)Nc2ccc(F)c(C#C[C@@H]3C[C@H](O)CN3)c21
